High-throughput results deposited in PubChem BioAssay by The Scripps Research Institute Molecular Screening Center.
PRMT1 inh: blocks human protein arginine methyltransferase 1 | Q99873 | recombinant PRMT1, activity-based probe fluorescence polarization | 1.3% of 370,000 active | inhibition, % at 2.79 µM;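 active means inhibition above about 21% made by adding two undisclosed values, limit read from the data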
SIAE inh: human SIAE inhibition, primary screen; inhibition, % at 9.66 µM; Q9HAT2; SIAE FP-Rh probe binding, fluorescence polarization; 0.69% of 370,000 active;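 active means inhibition above a cutoff: mean of compounds within the control limits plus 3 SD of those, cut at about 17% in these data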
Target sequence (Q9HAT2 whole entry, looked up): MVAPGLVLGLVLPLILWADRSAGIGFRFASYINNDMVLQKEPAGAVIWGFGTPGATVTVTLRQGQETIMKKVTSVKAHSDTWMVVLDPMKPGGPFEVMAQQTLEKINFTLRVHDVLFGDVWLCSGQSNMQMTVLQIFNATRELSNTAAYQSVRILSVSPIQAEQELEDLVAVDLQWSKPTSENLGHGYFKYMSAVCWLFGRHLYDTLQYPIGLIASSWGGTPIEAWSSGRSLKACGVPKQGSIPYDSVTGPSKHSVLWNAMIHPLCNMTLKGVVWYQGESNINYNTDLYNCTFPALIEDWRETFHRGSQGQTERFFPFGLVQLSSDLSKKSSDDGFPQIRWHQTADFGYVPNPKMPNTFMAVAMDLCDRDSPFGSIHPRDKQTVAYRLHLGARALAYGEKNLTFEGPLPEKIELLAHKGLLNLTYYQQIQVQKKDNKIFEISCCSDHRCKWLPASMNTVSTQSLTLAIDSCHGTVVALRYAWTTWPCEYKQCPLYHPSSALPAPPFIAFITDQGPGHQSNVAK
ABHD4 inh: ABHD4 (mouse) inhibition, primary FP screen | purified mABHD4, FP-Rh probe fluorescence polarization | Q8VD66 | inhibition, % at 8.92 µM | 0.54% of 370,000 active | AID 720543;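 active means inhibition exceeding the mean over every tested compound plus 3 SD, cut at about 30% in these data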
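Test system: mouse ABHD4 enzyme, wild type. Reagent: FP-Rh fluorescent activity-based probe, added after compound pre-incubation. Timing: pre-incubation 45 min, probe exposure 60 min, at 25 °C. Technique: FP readout, ex 525 nm / em 598 nm. Benchmarks: high control S159A mutant with DMSO, low control median of compound wells.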
HTRA1 inh: inhibitors of human serine peptidase HTRA1 | Q92743 | recombinant HTRA1, FP-rhodamine activity-based probe, fluorescence polarization | inhibition, % at 5.96 µM | 0.5% of 340,000 active; in the data active means inhibition above about 36%
TCR CD3 inh: blocks the human TCR-CD3 interaction; 0.37% of 360,000 active; TAMRA-labeled TCR probe fluorescence, biochemical; inhibition, % at 9.4 µM; AID 651800; in the data active means inhibition above about 19%;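 further: recombinant mutant TCR 2C K166C tagged with TAMRA read by polarization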
PRMT1 inh conf: PRMT1 (human) inhibition, FP confirmation | shares compounds with PRMT1 inh | recombinant His-PRMT1, activity-based probe fluorescence polarization | inhibition, % at 2.79 µM | 42% of 3,300 active;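 active means mean inhibition across replicates above the hit cutoff derived for the earlier primary screen, cut at about 22% in these data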
Hits are given with their value; . = inactive; / = no result shown. In the library only some 2.5% were active in any assay of this set; here they are far more common.

SMILES	PRMT1 inh	SIAE inh	ABHD4 inh	HTRA1 inh	TCR CD3 inh	PRMT1 inh conf
CCOC(=O)c1cc(N2CCCCC2)nc2ccccc12	.	.	.	.	.	/
O=C(COc1ccccc1)Nc1ccc(S(=O)(=O)Nc2ccccn2)cc1	32	.	.	.	.	.
CCOC(=O)C1=C(CSc2nc(-c3ccccc3)ccc2C#N)OC(N)=C(C#N)C1c1cccnc1 (stereo unspecified)	41	.	.	.	.	26
N#Cc1ccc(Oc2cccc3cccnc23)c([N+](=O)[O-])c1	27	.	.	.	.	.
CC(C)c1ccc(C(=O)Nc2cc(Cl)ccc2C(=O)O)cc1	.	.	.	/	/	/
S=c1[nH]nc(-c2ccco2)n1/N=C/c1cccc(Cl)c1Cl	33	.	.	.	.	33
NC(=O)c1ccc(-n2c(CCC(=O)O)ccc2-c2cccs2)cc1	45.3	.	.	.	.	.
c1ccc(CN2CCC3(CC2)Nc2ccccc2S3)cc1	54	.	.	.	.	.
Cc1ccc(C=C2C(=O)c3ccccc3C2=O)o1	.	.	.	.	.	/
COC(=O)[C@@H](N)CS	48.6	.	.	.	.	74.6
Cc1ccc(-n2ccnc(SCC(=O)NC3CCCCC3)c2=O)cc1F	26	.	.	.	.	.
Cc1cccc(NC(=O)C2C3C=CC(O3)C2C(=O)O)c1C (stereo unspecified)	33	.	.	.	.	.
CC(=O)Oc1ccc(C(=O)O)cc1OC(C)=O	.	.	.	.	.	/
O=C(C#Cc1ccccc1)Nc1ccccc1F	.	.	.	.	.	/
COc1cc(OC)c(C2CC(=O)N3CN(C)CSC3=C2C#N)cc1OC (stereo unspecified)	42	.	.	.	.	77
O=C(N/N=C\c1ccccc1OCc1ccccc1)c1ccco1	.	.	.	.	.	/
O=[n+]1c2c(n([O-])c3cc(Br)ccc31)CCCC2	.	.	.	.	.	/
O=C(c1ccc(Br)cc1)N1CCN(Cc2ccccc2)CC1	.	.	.	.	.	/
Cc1ccccc1-c1nc2ccccc2c(=O)n1/N=C/c1ccccc1[N+](=O)[O-]	31	.	.	.	.	.
O=C(O)/C(=C/c1ccc(Cl)c([N+](=O)[O-])c1)c1ccc(S(=O)(=O)N2CCCCC2)s1	39	.	.	.	.	.
O=C1C(=Cc2cccc(O)c2O)SC(=S)N1CCCN1CCOCC1	82	.	.	.	.	83
COC(=O)C1=C(C)NC(C)=C(C(=O)OCC(C)C)C1c1ccccc1[N+](=O)[O-] (stereo unspecified)	25.2	.	.	.	.	.
COc1cc(NC(=O)Nc2ccc3c(c2)OCO3)cc(OC)c1OC	.	.	.	.	.	/
COC(=O)C1CN(Cc2ccc(C)cc2)CCS(=O)(=O)N1Cc1cn(Cc2ccc(OC)cc2)nn1 (stereo unspecified)	.	.	.	/	/	/
COC1=CC(=O)C=C(OC)C1=O	56.2	.	.	.	.	54.4
SMILES	PRMT1 inh	SIAE inh	ABHD4 inh	HTRA1 inh	TCR CD3 inh	PRMT1 inh conf
CCN=C1SC(CC(=O)NCCc2ccc(OC)cc2)C(=O)N1CC (stereo unspecified)	31.2	.	.	.	.	.
CCCn1c(CCC(=O)O)ccc1-c1cccs1	.	.	.	.	.	/
CSCCC(c1nc2ccccc2[nH]1)n1c(=O)c(-c2ccco2)nc2ccccc21 (stereo unspecified)	45	.	.	/	.	.
O=c1c2ccccc2sn1-c1ccccc1F	89	.	.	.	.	96
C=CCNC(=O)CN(C(=O)c1ccncn1)c1cccc(Br)c1	.	.	.	/	/	/
CCOC(=O)Cc1csc(NC(=O)NC2(C(F)(F)F)Oc3ccc(Cl)cc3O2)n1 (stereo unspecified)	.	.	.	.	.	/
COc1cccc(Cn2cnc(-c3ccccc3OC)c2-c2ccco2)c1	31.9	.	.	/	.	.
N#CC1=C(N)S[C@@H](C(=O)c2ccc(F)cc2)[C@@H]1c1cccs1	34.7	.	.	.	.	.
CCc1ccc[n+](-c2[nH]c(=O)sc2/C=N/NC([S-])=Nc2ccccc2)c1	86.9	.	.	.	.	40.0
Cc1nc([N+](=O)[O-])cn1CC(Cl)Cn1cc([N+](=O)[O-])nc1C	.	.	.	/	.	/
CCCCC(=O)Nc1ccc(N2CCN(C(=O)CC)CC2)cc1	.	.	.	.	.	/
COc1cc(OC)cc(C(=O)NC(=S)NNC(=O)Cc2cccs2)c1	28	.	.	.	.	.
O=C(Nc1ccc(OC(F)(F)F)cc1)Nc1c(-c2ccc(F)cc2)nc2ncccn12	.	.	.	/	/	/
COC(=O)[C@]12C[C@H](CC(=O)NCCc3ccccc3OC)C(=O)N(CCc3ccc(OC)c(OC)c3)C1=C[C@H](C(C)(C)C)O[C@@H]2C	.	.	.	/	/	/
C=CCN1[C@H](CO)[C@H](c2ccc(C#CC3(O)CCCC3)cc2)[C@@H]1C#N	.	.	.	/	/	/
N#CC1=C2SCN(c3ccccc3)CN2C(=O)CC1c1c(Cl)cccc1Cl (stereo unspecified)	52	.	.	.	.	55
Cn1nnnc1SCC1=C(C(=O)O)N2C(=O)C(NC(=O)C3CC3c3ccccc3)C2SC1 (stereo unspecified)	27.9	.	.	.	.	.
CCN1CCCC1CNC(=O)C(=O)NC(C)C (stereo unspecified)	.	.	.	.	.	/
CC1(C)Cc2c(C#N)c(N3CCCC3)nc(-c3ccco3)c2CO1	27	.	.	.	.	26
CC1=CC(C)(C)Nc2ccccc21	.	.	.	.	.	/
CCOc1ccc(-n2c(SCC(=O)Nc3ccc(S(=O)(=O)Nc4nccs4)cc3)nnc2-c2ccccc2)cc1	.	.	.	/	/	/
CCn1c2ccccc2c2cc(NC(=O)c3cccc([N+](=O)[O-])c3)ccc21	.	.	.	.	.	/
Oc1ccccc1C(=S)N1CCN(C(=S)c2ccccc2O)CC1	42	.	.	.	.	.
COc1ccc(CN(CCN2CCOCC2)C(=O)c2ccccc2C)cc1OC	.	.	.	/	/	/
O=C(NCc1ccccc1)[C@@H]1CCCN1C(=O)[C@H]1CCCN1C(=O)c1ccc(Cl)cc1	.	.	.	/	.	/
CCOc1ccc(N2CSC3=C(C#N)C(c4ccco4)CC(=O)N3C2)cc1 (stereo unspecified)	71	.	.	.	.	70
COc1cccc(C(CC2=CCCCC2)NC(=O)C(F)(F)F)c1 (stereo unspecified)	.	.	.	/	.	/
O=C(NCc1cccnc1)c1ccc2c(c1)N(Cc1ccccc1)CCS2	28.8	.	.	.	.	.
COc1cc(CC(=O)N2CCc3ccccc32)cc(OC)c1OC	.	.	.	.	.	/
